Calls of active or inactive are those of the source. No cut-off for these calls is given here.
Columns and labels:
[1] = Antioxidant activity assessed as superoxide-scavenging activity by nitrite method; type: functional
[2] = molecular target: Xanthine dehydrogenase/oxidase (Homo sapiens, UniProt P47989); assay: Inhibition of xanthine oxidase assessed as decrease in uric acid production by spectrophotometry
Outline: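 Flavonoid at various concentrations with 50 µM xanthine, 0.2 mM hydroxylamine and 0.1 mM EDTA. Stopped with HCl, then uric acid read as absorbance at 290 nm against an enzyme-free blank. IC50 by linear regression.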

[3] = Prooxidant effect assessed as superoxide production by nitrite method; type: functional
Outline: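 Xanthine oxidase (6.25 mU/mL, in 200 mM phosphate buffer pH 7.50) generated superoxide from 50 µM xanthine with 0.2 mM hydroxylamine and 0.1 mM EDTA, plus flavonoid at various concentrations. Incubated 30 min at 37 °C. Superoxide read by the nitrite method: stood 30 min at room temperature, then absorbance at 550 nm. Levels compared with control experiments; IC50 from linear regression.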

Sequence of Xanthine dehydrogenase/oxidase (P47989 whole entry): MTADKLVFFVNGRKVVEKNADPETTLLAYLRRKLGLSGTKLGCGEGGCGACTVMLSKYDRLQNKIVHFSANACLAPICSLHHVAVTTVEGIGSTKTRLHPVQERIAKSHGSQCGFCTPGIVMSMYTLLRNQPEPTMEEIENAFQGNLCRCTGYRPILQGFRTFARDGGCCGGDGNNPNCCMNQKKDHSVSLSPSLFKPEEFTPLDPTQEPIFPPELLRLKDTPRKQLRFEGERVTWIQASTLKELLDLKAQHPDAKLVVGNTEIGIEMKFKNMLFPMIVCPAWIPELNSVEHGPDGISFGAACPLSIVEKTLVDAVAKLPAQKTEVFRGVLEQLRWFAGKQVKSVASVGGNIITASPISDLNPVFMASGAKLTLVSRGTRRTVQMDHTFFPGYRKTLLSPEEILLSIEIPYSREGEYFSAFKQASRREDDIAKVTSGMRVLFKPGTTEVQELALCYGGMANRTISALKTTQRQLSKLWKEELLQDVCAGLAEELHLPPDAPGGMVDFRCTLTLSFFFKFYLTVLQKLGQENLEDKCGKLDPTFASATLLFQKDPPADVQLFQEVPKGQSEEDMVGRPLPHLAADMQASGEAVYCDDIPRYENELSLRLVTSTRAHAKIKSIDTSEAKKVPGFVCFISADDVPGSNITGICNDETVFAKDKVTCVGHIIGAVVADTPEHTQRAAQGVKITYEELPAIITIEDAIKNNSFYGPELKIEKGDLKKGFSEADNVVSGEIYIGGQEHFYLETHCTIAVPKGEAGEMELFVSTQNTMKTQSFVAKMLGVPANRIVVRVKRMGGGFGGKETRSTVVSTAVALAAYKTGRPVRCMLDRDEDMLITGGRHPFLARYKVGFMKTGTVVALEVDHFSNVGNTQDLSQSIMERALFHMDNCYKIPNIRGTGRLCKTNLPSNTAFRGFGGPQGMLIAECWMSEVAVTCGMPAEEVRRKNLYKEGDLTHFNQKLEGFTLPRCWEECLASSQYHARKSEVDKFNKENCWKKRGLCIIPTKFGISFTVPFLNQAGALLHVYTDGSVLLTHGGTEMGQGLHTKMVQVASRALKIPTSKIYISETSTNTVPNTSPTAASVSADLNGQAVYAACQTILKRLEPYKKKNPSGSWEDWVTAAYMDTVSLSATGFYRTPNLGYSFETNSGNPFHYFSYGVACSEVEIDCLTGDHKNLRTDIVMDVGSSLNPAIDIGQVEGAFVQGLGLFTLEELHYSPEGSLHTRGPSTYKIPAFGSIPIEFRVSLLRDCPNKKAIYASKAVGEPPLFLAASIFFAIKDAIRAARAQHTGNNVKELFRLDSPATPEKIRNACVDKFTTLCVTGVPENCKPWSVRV

Question: With `Oc1ncnc2[nH]ncc12` [ALLOPURINOL] as the compound, how does the IC50 [1] read?
Answer: 0.23 µM

Question: For `COc1ccc(-c2cc(=O)c3c(OC)c(OC)c(OC)c(OC)c3o2)cc1` [TANGERETIN], which IC50 [2] is on record?
Answer: > 100 µM

Question: And the IC50 [1]?
Answer: > 100 µM

Question: For `Oc1cc(O)c2c(c1)O[C@H](c1ccc(O)c(O)c1)[C@@H](O)C2` [CIANIDANOL], which IC50 [2] is on record?
Answer: > 100 µM

Question: And the IC50 [1]?
Answer: 1.61 µM

Question: For `O=c1c(O)c(-c2ccccc2)oc2ccccc12` [FLAVONOL], which IC50 [2] is on record?
Answer: > 100 µM

Question: What about the IC50 [1] of the same compound?
Answer: > 100 µM

Question: Which IC50 [2] does the source give for `O=c1cc(-c2ccccc2)oc2cc(O)c(O)c(O)c12` [BAICALEIN] here?
Answer: 2.79 µM

Question: What about the IC50 [1] of the same compound?
Answer: 2.72 µM

Question: With `O=c1cc(-c2ccccc2)oc2cc(O)cc(O)c12` [CHRYSIN] as the compound, how does the IC50 [2] read?
Answer: 0.84 µM

Question: And the IC50 [1]?
Answer: 1.87 µM

Question: For `Oc1cc(O)c2c(c1)O[C@H](c1cc(O)c(O)c(O)c1)[C@H](O)C2` [EPIGALLOCATECHIN], which IC50 [2] is on record?
Answer: > 100 µM

Question: And the IC50 [1]?
Answer: 0.48 µM

Question: For `O=c1c(O)c(-c2ccc(O)c(O)c2)oc2cc(O)cc(O)c12` [QUERCETIN], which IC50 [1] is on record?
Answer: 1.63 µM

Question: Which results are given for `O=C(/C=C/c1ccc(O)cc1)OC[C@H]1O[C@@H](Oc2c(-c3ccc(O)cc3)oc3cc(O)cc(O)c3c2=O)[C@H](O)[C@@H](O)[C@@H]1O` [TILIROSIDE]?
Answer: IC50 [2]: > 100 µM; IC50 [1]: > 100 µM

Question: Which IC50 [2] does the source give for `COc1ccc(-c2cc(=O)c3c(OC)c(OC)c(OC)c(OC)c3o2)cc1OC` [NOBILETIN] here?
Answer: > 100 µM

Question: And the IC50 [1]?
Answer: > 100 µM

Question: Which IC50 [2] does the source give for `O=c1cc(-c2ccccc2)oc2cc(O)ccc12` [7-HYDROXYFLAVONE] here?
Answer: 38 µM

Question: What about the IC50 [1] of the same compound?
Answer: > 100 µM

Question: What about the Activity [3] of the same compound?
Answer: Active

Question: What does the source list for `COc1cc(-c2cc(=O)c3c(O)cc(O[C@@H]4O[C@H](CO)[C@@H](O)[C@H](O)[C@H]4O[C@@H]4O[C@@H](C)[C@H](O)[C@@H](O)[C@H]4O)cc3o2)ccc1O` [CHRYSOERIOL-7-O-NEOHESPERIDOSIDE]?
Answer: IC50 [2]: > 100 µM; IC50 [1]: > 100 µM

Question: With `O=C1CC(c2ccc(O)cc2)Oc2ccccc21` (configuration not stated) [4'-HYDROXY-FLAVANONE] as the compound, how does the IC50 [2] read?
Answer: > 30 µM

Question: What about the IC50 [1] of the same compound?
Answer: > 18 µM

Question: What does the source list for `Oc1cc(O)c2c(c1)O[C@H](c1ccc(O)c(O)c1)[C@H](O)C2` [(-)-EPICATECHIN]?
Answer: IC50 [2]: > 100 µM; IC50 [1]: 1.59 µM

Question: Which results are given for `C[C@@H]1O[C@@H](OC[C@H]2O[C@@H](Oc3c(-c4ccc(O)cc4)oc4cc(O)cc(O)c4c3=O)[C@H](O)[C@@H](O)[C@@H]2O)[C@H](O)[C@H](O)[C@H]1O` [NICOTIFLOROSIDE]?
Answer: IC50 [2]: 14.8 µM; IC50 [1]: 3.4 µM

Question: What does the source list for `C[C@@H]1O[C@@H](Oc2c(-c3ccc(O)c(O)c3)oc3cc(O)cc(O)c3c2=O)[C@H](O)[C@H](O)[C@H]1O` [QUERCITRIN]?
Answer: IC50 [2]: > 100 µM; IC50 [1]: 8.1 µM

Question: For `O=c1c(O)c(-c2cc(O)c(O)c(O)c2)oc2cc(O)cc(O)c12` [MYRICETIN], which IC50 [2] is on record?
Answer: 2.38 µM

Question: And the IC50 [1]?
Answer: 0.33 µM

Question: With `O=C1c2c(O)cc(O)cc2OC(c2ccc(O)c(O)c2)C1O` (racemic) [TAXIFOLIN] as the compound, how does the IC50 [1] read?
Answer: 1.73 µM

Question: With `C[C@@H]1O[C@@H](OC[C@H]2O[C@@H](Oc3c(-c4ccc(O)c(O)c4)oc4cc(O)cc(O)c4c3=O)[C@H](O)[C@@H](O)[C@@H]2O)[C@H](O)[C@H](O)[C@H]1O` [RUTIN] as the compound, how does the IC50 [2] read?
Answer: 52.2 µM

Question: What does the source list for `C[C@@H]1O[C@@H](O[C@H]2[C@H](Oc3cc(O)c4c(=O)cc(-c5ccc(O)c(O)c5)oc4c3)O[C@H](CO)[C@@H](O)[C@@H]2O)[C@H](O)[C@H](O)[C@H]1O` [LONICERIN]?
Answer: IC50 [2]: 11.9 µM; IC50 [1]: 2.37 µM

Question: Which results are given for `COc1cc(-c2oc3cc(O)cc(O)c3c(=O)c2O)ccc1O` [ISORHAMNETIN]?
Answer: IC50 [2]: 2.51 µM; IC50 [1]: 2.75 µM

Question: For `O=c1cc(-c2ccc(O)cc2)oc2cc(O)cc(O)c12` [APIGENIN], which IC50 [2] is on record?
Answer: 0.7 µM

Question: What about the IC50 [1] of the same compound?
Answer: 1.33 µM

Question: With `COc1cc(O)c2c(=O)c(O)c(-c3ccc(OC)c(O)c3)oc2c1` [OMBUINE] as the compound, how does the IC50 [2] read?
Answer: 7.7 µM

Question: And the IC50 [1]?
Answer: 2.6 µM

Question: Which IC50 [2] does the source give for `O=c1c(O)c(-c2ccccc2)oc2cc(O)cc(O)c12` [GALANGIN] here?
Answer: 1.8 µM

Question: What about the IC50 [1] of the same compound?
Answer: 6.74 µM

Question: For `O=c1c(O)c(-c2ccc(O)c(O)c2)oc2cc(O)ccc12` [FISETIN], which IC50 [2] is on record?
Answer: 4.33 µM

Question: And the IC50 [1]?
Answer: 1.84 µM

Question: For `COc1cc2oc(-c3ccc(O[C@@H]4O[C@H](CO)[C@@H](O)[C@H](O)[C@H]4O)cc3)cc(=O)c2c(O)c1OC` [CIRSIMARIN], which IC50 [2] is on record?
Answer: > 100 µM

Question: What about the IC50 [1] of the same compound?
Answer: > 100 µM

Question: With `O=c1c(O)c(-c2ccc(O)cc2)oc2cc(O)cc(O)c12` [KAEMPFEROL] as the compound, how does the IC50 [2] read?
Answer: 1.06 µM

Question: And the IC50 [1]?
Answer: 0.84 µM

Question: With `O=c1c(O)c(-c2ccc(O)cc2O)oc2cc(O)cc(O)c12` [MORIN] as the compound, how does the IC50 [2] read?
Answer: 10.1 µM

Question: What about the IC50 [1] of the same compound?
Answer: 9.1 µM

Question: Which results are given for `O=c1cc(-c2ccc(O)c(O)c2)oc2cc(O)cc(O)c12` [LUTEOLIN]?
Answer: IC50 [2]: 0.55 µM; IC50 [1]: 1.13 µM

Question: What does the source list for `O=C1C[C@@H](c2ccc(O)cc2)Oc2cc(O)cc(O)c21` [NARINGENIN]?
Answer: IC50 [2]: > 50 µM; IC50 [1]: > 50 µM
